Test results: ChEMBL document CHEMBL4024762, “Discovery of N-(3-Carbamoyl-5,5,7,7-tetramethyl-5,7-dihydro-4H-thieno[2,3-c]pyran-2-yl)-lH-pyrazole-5-carboxamide (GLPG1837), a Novel Potentiator Which Can Open Class III Mutant Cystic Fibrosis Transmembrane Conductance Regulator (CFTR) Channels to a High Extent” (J Med Chem, 2018)

How the values were obtained:
[1] = molecular target: Cystic fibrosis transmembrane conductance regulator (Homo sapiens, UniProt P13569, F508DEL); assay: (§1) Potentiation of CFTR F508del mutant (unknown origin) expressed in human CFBE41o cells incubated for 10 mins in presence of forskolin measured for 7 secs by YFP halide assay; type: cell-based
Outline: (§2)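 CFBE41o- cells (CF bronchial line) transduced by adenovirus with F508del CFTR and YFP (H148Q/I152L/F47L). Cells held 24 h at 27°C, then treated 10 min at room temperature with 10 µM forskolin plus potentiator. YFP fluorescence read for 7 s across addition of NaI buffer (137 mM NaI). Activity = 1-(F/F0).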

[2] = system: Cystic fibrosis transmembrane conductance regulator (Homo sapiens), P13569 [F508del]; assay: as §1; type: cell-based; parameters: concentration or dose not given beside the values; outline: as §2
[3] = system: Cystic fibrosis transmembrane conductance regulator (Homo sapiens), P13569 [G551D]; assay: (§3) Potentiation of CFTR G551D mutant (unknown origin) expressed in HEK293 cells incubated for 10 mins in presence of forskolin measured for 2 mins by YFP halide assay; type: cell-based; parameters: concentration or dose not given beside the values
Outline: (§4)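 HEK293 cells transfected with the mutant CFTR (G551D, G178R, S549N or R117H) and YFP (H148Q/I152L/F47L), seeded directly after transfection, then 24 h at 37°C. Treated 10 min at room temperature with 10 µM forskolin plus potentiator. Fluorescence read for 2 min across addition of NaI buffer (375 mM NaI). Activity = 1-(F/F0).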

[4] = molecular target: Cystic fibrosis transmembrane conductance regulator (Homo sapiens, UniProt P13569, G551D); assay: as §3; type: cell-based; outline: as §4
[5] = Unbound intrinsic clearance in rat microsomes; type: ADME, Microsome
Outline: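 Intrinsic clearance in liver microsomes or hepatocytes, corrected for non-specific binding using fraction unbound in microsomes (Fu,mic) or in hepatocyte incubations (Fu,inc).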

Sequence of Cystic fibrosis transmembrane conductance regulator (Homo sapiens), P13569 [F508del] (P13569 as listed by the source): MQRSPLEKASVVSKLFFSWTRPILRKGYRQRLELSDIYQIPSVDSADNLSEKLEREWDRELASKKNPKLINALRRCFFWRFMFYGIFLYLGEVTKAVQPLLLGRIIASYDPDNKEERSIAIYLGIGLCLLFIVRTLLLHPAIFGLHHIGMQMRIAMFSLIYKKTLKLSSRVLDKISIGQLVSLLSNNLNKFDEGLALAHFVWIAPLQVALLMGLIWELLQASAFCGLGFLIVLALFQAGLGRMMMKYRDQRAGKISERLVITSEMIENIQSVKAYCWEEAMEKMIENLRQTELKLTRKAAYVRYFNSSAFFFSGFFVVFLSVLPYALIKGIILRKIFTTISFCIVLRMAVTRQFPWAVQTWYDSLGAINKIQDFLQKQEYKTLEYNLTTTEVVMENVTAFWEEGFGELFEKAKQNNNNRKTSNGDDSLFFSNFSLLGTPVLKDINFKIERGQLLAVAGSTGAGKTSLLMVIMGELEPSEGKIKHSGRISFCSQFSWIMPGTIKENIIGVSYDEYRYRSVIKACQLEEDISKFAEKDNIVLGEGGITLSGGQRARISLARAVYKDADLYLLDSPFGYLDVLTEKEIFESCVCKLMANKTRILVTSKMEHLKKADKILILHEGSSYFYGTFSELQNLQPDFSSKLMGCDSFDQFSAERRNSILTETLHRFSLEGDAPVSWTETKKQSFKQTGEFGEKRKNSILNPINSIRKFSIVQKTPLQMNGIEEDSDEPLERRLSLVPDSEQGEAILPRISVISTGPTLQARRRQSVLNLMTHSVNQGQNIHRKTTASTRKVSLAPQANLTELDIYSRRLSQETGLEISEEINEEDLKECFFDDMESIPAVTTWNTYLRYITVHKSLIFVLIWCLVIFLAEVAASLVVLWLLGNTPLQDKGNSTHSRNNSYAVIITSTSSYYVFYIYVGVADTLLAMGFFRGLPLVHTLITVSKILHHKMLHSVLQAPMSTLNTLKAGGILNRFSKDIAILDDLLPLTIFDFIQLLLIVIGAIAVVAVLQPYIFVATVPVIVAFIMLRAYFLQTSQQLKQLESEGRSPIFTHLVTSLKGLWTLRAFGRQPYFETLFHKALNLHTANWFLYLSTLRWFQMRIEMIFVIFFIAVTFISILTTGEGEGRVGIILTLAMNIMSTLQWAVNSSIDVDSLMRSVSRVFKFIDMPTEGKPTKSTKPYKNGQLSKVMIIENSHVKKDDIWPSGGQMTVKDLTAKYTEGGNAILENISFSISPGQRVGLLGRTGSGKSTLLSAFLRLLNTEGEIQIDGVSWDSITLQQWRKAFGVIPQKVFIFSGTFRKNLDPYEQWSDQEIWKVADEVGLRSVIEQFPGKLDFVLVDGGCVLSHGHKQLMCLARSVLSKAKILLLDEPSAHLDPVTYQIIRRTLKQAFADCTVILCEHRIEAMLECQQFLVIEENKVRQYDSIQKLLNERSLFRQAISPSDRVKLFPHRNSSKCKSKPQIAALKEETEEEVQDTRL
Sequence of Cystic fibrosis transmembrane conductance regulator (Homo sapiens, UniProt P13569, F508DEL) (P13569 as listed by the source): as above
Sequence of Cystic fibrosis transmembrane conductance regulator (Homo sapiens), P13569 [G551D] (P13569 whole entry G551D): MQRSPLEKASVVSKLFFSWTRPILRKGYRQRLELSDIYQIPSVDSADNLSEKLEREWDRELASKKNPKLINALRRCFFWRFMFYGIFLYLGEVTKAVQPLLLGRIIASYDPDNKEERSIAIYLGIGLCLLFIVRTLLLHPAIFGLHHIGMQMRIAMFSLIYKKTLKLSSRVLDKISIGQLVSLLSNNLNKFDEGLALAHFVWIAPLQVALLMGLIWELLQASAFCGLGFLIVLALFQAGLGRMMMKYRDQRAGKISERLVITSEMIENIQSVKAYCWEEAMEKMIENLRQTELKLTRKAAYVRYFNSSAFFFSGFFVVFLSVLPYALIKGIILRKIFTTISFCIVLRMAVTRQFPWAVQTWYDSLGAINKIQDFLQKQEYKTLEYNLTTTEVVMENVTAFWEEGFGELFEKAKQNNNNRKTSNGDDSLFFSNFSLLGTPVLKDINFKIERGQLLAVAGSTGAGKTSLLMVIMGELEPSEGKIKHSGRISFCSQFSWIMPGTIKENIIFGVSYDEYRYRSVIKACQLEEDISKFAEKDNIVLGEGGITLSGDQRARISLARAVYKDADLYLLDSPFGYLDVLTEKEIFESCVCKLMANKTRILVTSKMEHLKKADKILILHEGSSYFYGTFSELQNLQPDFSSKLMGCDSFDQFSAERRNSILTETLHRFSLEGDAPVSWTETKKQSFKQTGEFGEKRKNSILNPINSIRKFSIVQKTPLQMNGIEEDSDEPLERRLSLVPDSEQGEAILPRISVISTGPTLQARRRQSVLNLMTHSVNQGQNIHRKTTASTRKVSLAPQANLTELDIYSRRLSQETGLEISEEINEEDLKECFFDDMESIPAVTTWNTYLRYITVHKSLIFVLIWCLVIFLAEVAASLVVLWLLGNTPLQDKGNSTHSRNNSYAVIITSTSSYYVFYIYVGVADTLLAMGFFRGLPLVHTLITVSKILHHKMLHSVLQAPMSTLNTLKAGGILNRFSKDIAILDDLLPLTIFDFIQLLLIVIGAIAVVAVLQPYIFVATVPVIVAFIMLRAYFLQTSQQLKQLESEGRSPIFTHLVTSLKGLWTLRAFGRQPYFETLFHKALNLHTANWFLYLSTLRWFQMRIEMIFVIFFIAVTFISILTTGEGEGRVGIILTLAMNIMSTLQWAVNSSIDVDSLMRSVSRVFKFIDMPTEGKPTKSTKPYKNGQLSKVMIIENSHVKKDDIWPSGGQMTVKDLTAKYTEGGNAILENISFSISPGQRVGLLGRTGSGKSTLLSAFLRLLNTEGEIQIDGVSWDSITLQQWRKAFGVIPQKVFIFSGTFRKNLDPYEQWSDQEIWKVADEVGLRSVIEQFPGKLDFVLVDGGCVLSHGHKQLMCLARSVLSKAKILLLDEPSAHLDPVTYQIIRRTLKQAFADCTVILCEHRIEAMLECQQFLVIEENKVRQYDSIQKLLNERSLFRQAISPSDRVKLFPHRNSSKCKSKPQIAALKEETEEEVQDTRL
Sequence of Cystic fibrosis transmembrane conductance regulator (Homo sapiens, UniProt P13569, G551D) (P13569 whole entry G551D): as above

| Compound | EC50 [1] | Activity [2] | Activity [3] | EC50 [4] | CL free [5] |
| --- | --- | --- | --- | --- | --- |
| CC1(C)Cc2c(sc(NC(=O)[C@H](O)C(C)(C)C)c2C(N)=O)C(C)(C)O1 | 127 nM | 95% | 31% | – | – |
| CC1(C)Cc2c(sc(NC(=O)c3ccccc3O)c2C(N)=O)CO1 | 13 nM | 93% | 51% | 490 nM | – |
| Cc1ccc(C(=O)Nc2sc3c(c2C(N)=O)CCOC3)s1 | 778 nM | 74% | – | – | – |
| CC1Cc2c(sc(NC(=O)c3ccccc3O)c2C(N)=O)C(C)O1 (centres undefined) | 4 nM | 98% | 36% | 236 nM | – |
| CC1(C)Cc2c(sc(NC(=O)C3CNC(=O)C3)c2C(N)=O)C(C)(C)O1 (centres undefined) | > 10000 nM | – | – | – | – |
| CC1(C)Cc2c(sc(NC(=O)c3cc(C(F)(F)F)[nH]n3)c2C(N)=O)C(C)(C)O1 | 3 nM | – | – | 130 nM | – |
| NC(=O)c1c(NC(=O)c2ccccc2Cl)sc2c1CCCC2 | 326 nM | 71% | 18% | > 10000 nM | 1400 mL/min/kg |
| CC1(C)Cc2c(sc(NC(=O)[C@@H](O)C(C)(C)C)c2C(N)=O)C(C)(C)O1 | 2.7 nM | 95% | 50% | 421 nM | – |
| CC1(C)Cc2c(sc(NC(=O)C(C)(C)O)c2C(N)=O)C(C)(C)O1 | 16 nM | – | – | – | – |
| CC1(C)Cc2c(sc(NC(=O)C3(CO)CC3)c2C(N)=O)C(C)(C)O1 | 15 nM | 105% | 57% | 1320 nM | – |
| CC1(C)Cc2c(sc(NC(=O)c3ccccc3NS(C)(=O)=O)c2C(N)=O)C(C)(C)O1 | 147 nM | – | – | – | – |
| CC1(C)Cc2c(sc(NC(=O)C3(O)CC3)c2C(N)=O)C(C)(C)O1 | 23 nM | – | – | – | – |
| Cc1n[nH]c(C(=O)Nc2sc3c(c2C(N)=O)CC(C)(C)OC3(C)C)c1Cl | – | 92% | 68% | – | – |
| CC1(C)Cc2c(sc(NC(=O)c3ccccc3O)c2C(N)=O)C(C)(C)O1 | 4 nM | 111% | 52% | – | – |
| CC1(C)Cc2c(sc(NC(=O)c3cc(C(F)(F)F)n[nH]3)c2C(N)=O)C(C)(C)O1 | – | 107% | 49% | – | – |
